Assay results as given in article PMC2856757 (Journal of structural biology, 2010).

Tests used:
Format in all cases: physicochemical
[1] = RP-HPLC temperature profiling of peptide self-association; conditions: Gemini C18, 100mM NaClO4, 10mM NH4H2PO4, pH 7, 2%B per minute, 5°C - 80°C in 3°C increments, peptide 1.7mg/ml, retention times normalized to 5°C minus random coil control peptide
How it was run: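 Gradient is 0-100%B over 50 minutes; eluent B is 50/50 H2O/CH3CN with the same salts. Retention time at each temperature minus that at 5°C gives the normalised value. Association parameter = peptide normalised value minus control normalised value; the maximum is reported.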

[2] = Thermal denaturation by circular dichroism spectroscopy at 222 nm; conditions: CD at 222 nm, benign buffer (100mM KCl, 50mM PO4, pH 7), 5°C to 90°C in 0.5°C increments, 60°C/hour, from plot of fraction folded versus temperature
How it was run: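 Disulfide-bridged two-stranded peptides (air-oxidised overnight at 4°C in 100mM ammonium bicarbonate, pH 8.3) diluted to 0.2 mg/ml in 100mM KCl, 50mM PO4, pH 7 (1 mm cell). Concentration by amino acid analysis. Ellipticity at 222 nm scanned 5°C to 90°C, 0.5°C steps, 60°C/hour. Fraction folded from observed, fully folded and fully unfolded ellipticities. Tm is the 50%-unfolded temperature; ΔTm is taken versus native peptide.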

[3] = Circular dichroism spectra; conditions: 5°C; for [θ]222 Benign (mean residue ellipticity at 222 nm): CD, peptide 211μm to 265μm (0.2 mg/ml), 1 mm cell, average of 6 scans; for [θ]222 Benign (mean residue ellipticity at 222 nm) / [θ]222/[θ]208 Benign: benign buffer (100mM KCl, 50mM PO4, pH 7); for [θ]222/[θ]208 50% TFE / [θ]222/[θ]208 Benign: ratio of mean residue ellipticity at 222 nm and 208 nm; for [θ]222/[θ]208 50% TFE: 50/50 benign buffer/TFE (v/v)
How it was run: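 Disulfide-bridged peptides (N-acetylated, C-amidated, N-terminal Cys-Gly-Gly, air-oxidised overnight at 4°C in 100mM ammonium bicarbonate pH 8.3). Stocks of 2mg/mL in benign buffer are diluted to 0.2 mg/ml in benign buffer or buffer with 50% TFE. Concentration is by amino acid analysis. Scans run 190–255 nm in 0.5 nm steps at 50 nm per minute. Ellipticity is converted to molar ellipticity using mean residue weight, path length and concentration.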

[4] = listed as R101A/L110A/K112A/K118A

Substance	PA,Max (maximum association parameter, self-association) [1]	Tm (temperature at which 50% of the peptide is unfolded) [2] [°C]	[θ]222 Benign (mean residue ellipticity at 222 nm) [3]	[θ]222/[θ]208 50% TFE [3] [deg cm^2 dmol^-1]	[θ]222/[θ]208 Benign [3] [deg cm^2 dmol^-1]	[θ]222/[θ]208 Benign ([3]; listed as native peptide)	PA,Max (maximum association parameter, self-association) [1, 4]	Tm (temperature at which 50% of the peptide is unfolded) [2, 4]
Native: native tropomyosin 85-119 coiled-coil sequence with N-terminal Cys-Gly-Gly linker, N-acetylated, C-amidated, disulfide-bridged (Ac-CGGVASLNRRIQLVEEELDRAQERLATALQKLEEAEKA-NH2; also: disulfide-bridged two-stranded dimer (linker Cys); UniProt P09493 85-119, looked up, fragment)	3.4	52.9	-36,213 deg cm^2 dmol^-1	0.96	1.08	greater than 1 deg cm^2 dmol^-1		
TM2: TM85-119 analog with K118A substitution (VASLNRRIQLVEEELDRAQERLATALQKLEEAEAA; not fully specified; Cys-Gly-Gly linker; UniProt P09493 85-119, looked up, variant K118A)	2.7	48.7	-30,548 deg cm^2 dmol^-1	0.97	1.08			
TM3: TM85-119 analog with K112A/K118A substitutions (VASLNRRIQLVEEELDRAQERLATALQALEEAEAA; not fully specified; Cys-Gly-Gly linker; UniProt P09493 85-119, looked up, variant K112A K118A)	2.4	45.3	-29,457 deg cm^2 dmol^-1	0.97	1.08			
TM4: TM85-119 analog with R101A substitution (VASLNRRIQLVEEELDAAQERLATALQKLEEAEKA; not fully specified; Cys-Gly-Gly linker; UniProt P09493 85-119, looked up, variant R101A)	1.8	46.0	-34,390 deg cm^2 dmol^-1	0.96	1.08			
TM7: TM85-119 analog with R101A/L110A/K112A/K118A substitutions (VASLNRRIQLVEEELDAAQERLATAAQALEEAEAA; not fully specified; Cys-Gly-Gly linker; UniProt P09493 85-119, looked up, variant R101A L110A K112A K118A)	0	<5	-9,578 deg cm^2 dmol^-1	0.97	0.86		zero	less than 5 °C
